Source: ChEMBL document CHEMBL4680226, “Design, synthesis, and evaluation of N-phenyl-4-(2-phenylsulfonamido)-benzamides as microtubule-targeting agents in drug-resistant cancer cells, displaying HDAC inhibitory response” (Eur J Med Chem, 2020)
Active and inactive are the calls of the source. No cut-off for these calls is given here.

Key:
KB = test: Antiproliferative activity against human KB cells incubated for 48 hrs by SRB assay; format: functional
Method in brief: (§1)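 KB parental and resistant sublines kept in RPMI 1640 with 5% FBS at 37 °C, 5% CO2. Cells plated, left overnight, then given graded compound concentrations for 48 h. A time-zero plate was fixed with 10% TCA at dosing. Cells were stained with 0.4% SRB in 1% acetic acid, unbound dye washed off, bound dye dissolved in 10 mM Tris base, and absorbance read at 515 nm.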

[1] = Antiproliferative activity against human KB-VIN cells incubated for 48 hrs by SRB assay; format: functional; details: KBVIN; method in brief: as §1
KB-VIN [2] = test: Cell cycle arrest in human KB-VIN cells assessed as increase in accumulation at sub-G1 phase at 0.01 to 0.1 uM measured after 24 hrs by propidium iodide staining based flow cytometry; format: functional; details: dose 0.01-0.1 µM
Method in brief: (§2)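 Cells seeded at 2.5×10^5 per well and exposed to DMSO or compound for the stated times. They were washed in PBS and fixed overnight in ice-cold 70% ethanol at −20 °C. Staining used propidium iodide 80 µg/mL with 0.1% Triton X-100 and RNase A 100 µg/mL in PBS. DNA content was read by FACScan flow cytometry.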

KB-VIN [3] = test: Induction of apoptosis in human KB-VIN cells assessed as increase in cleaved PARP expression at 0.1 uM measured after 24 hrs by Western blot analysis; format: functional, cell-based
Method in brief: (§3)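 Resistant KB cells attached overnight, then drug-treated at the stated concentrations and times (24 h or 48 h). Lysates were immunoblotted for cleaved PARP, caspase-3, -8 and -9, and γH2AX, with anti-mouse or anti-rabbit IgG secondaries.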

KB-VIN [4] = test: Induction of apoptosis in human KB-VIN cells assessed as increase in cleaved caspase-3 expression at 0.1 uM measured after 24 hrs by Western blot analysis; format: functional, cell-based; method in brief: as §3
KB-VIN [5] = test: Induction of apoptosis in human KB-VIN cells assessed as increase in cleaved caspase-8 expression at 0.1 uM measured after 24 hrs by Western blot analysis; format: functional, cell-based; method in brief: as §3
KB-VIN [6] = test: Induction of apoptosis in human KB-VIN cells assessed as increase in cleaved caspase-9 expression at 0.1 uM measured after 24 hrs by Western blot analysis; format: functional, cell-based; method in brief: as §3
KB-VIN [7] = test: Induction of apoptosis in human KB-VIN cells assessed as increase in activated gammaH2AX expression at 0.1 uM measured after 24 hrs by Western blot analysis; format: functional, cell-based; method in brief: as §3
KB-VIN [8] = test: Cell cycle arrest in human KB-VIN cells assessed as increase in accumulation at sub-G1 phase at 0.1 uM measured after 48 hrs by propidium iodide staining based flow cytometry; format: functional; method in brief: as §2
KB-VIN [9] = test: Induction of apoptosis in human KB-VIN cells assessed as increase in cleaved PARP expression at 0.1 uM measured after 48 hrs by Western blot analysis; format: functional, cell-based; method in brief: as §3
KB-VIN [10] = test: Induction of apoptosis in human KB-VIN cells assessed as increase in cleaved caspase-3 expression at 0.1 uM measured after 48 hrs by Western blot analysis; format: functional, cell-based; method in brief: as §3
KB-VIN [11] = test: Induction of apoptosis in human KB-VIN cells assessed as increase in cleaved caspase-8 expression at 0.1 uM measured after 48 hrs by Western blot analysis; format: functional, cell-based; method in brief: as §3
KB-VIN [12] = test: Induction of apoptosis in human KB-VIN cells assessed as increase in cleaved caspase-9 expression at 0.1 uM measured after 48 hrs by Western blot analysis; format: functional, cell-based; method in brief: as §3
KB-VIN [13] = test: Induction of apoptosis in human KB-VIN cells assessed as increase in activated gammaH2AX expression at 0.1 uM measured after 48 hrs by Western blot analysis; format: functional, cell-based; method in brief: as §3
Tubulin (Homo sapiens) [14] = biological target: T1, Tubulin (Homo sapiens) (UniProt P68371+Q9H4B7+P0DPH7+P68366+Q13509+Q71U36+P04350+Q3ZCM7+P07437+P68363+Q9BQE3+Q6PEY2+Q13885+Q9BVA1+Q9BUF5); test: Induction of microtubule disruption in human KB-VIN cells at 1 uM measured after 24 hrs by DAPI staining based deconvolution fluorescence microscopic analysis; format: cell-based
Method in brief: (§4)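 Cells on glass coverslips treated 24 h, fixed in 4% paraformaldehyde for 15 min, and permeabilized with 0.5% Triton X-100. Blocked in PBS/2% BSA, stained with anti-beta-tubulin (1:250) and Alexa 488 anti-mouse (1:250), and mounted with DAPI. Imaged by wide-field deconvolution microscopy.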

Tubulin (Homo sapiens) [15] = biological target: T1, Tubulin (Homo sapiens); test: Induction of microtubule disruption in human KB7D cells at 1 uM measured after 24 hrs by DAPI staining based deconvolution fluorescence microscopic analysis; format: cell-based; method in brief: as §4
Tubulin (Homo sapiens) [16] = biological target: T1, Tubulin (Homo sapiens); test: Induction of microtubule disruption in human KB-VIN cells assessed as polymerized fraction at 0.01 uM measured after 16 hrs by SDS-PAGE analysis (reference value: 23.1 to 25.5%); format: cell-based
Method in brief: (§5)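 KB-Vin or KB-7D cells treated 16 h, then lysed 5 min at 37 °C in the dark in hypotonic buffer (1% NP-40, 1 mmol/L MgCl2, 2 mmol/L EGTA, 50 mmol/L Tris-HCl pH 6.8, protease inhibitors). Spun 13000 rpm, 10 min, room temperature. Soluble supernatant and resuspended polymerized pellet run on SDS-PAGE.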

Tubulin (Homo sapiens) [17] = biological target: T1, Tubulin (Homo sapiens); test: Induction of microtubule disruption in human KB-VIN cells assessed as polymerized fraction at 0.1 uM measured after 16 hrs by SDS-PAGE analysis (reference value: 23.1 to 25.5%); format: cell-based; method in brief: as §5
Tubulin (Homo sapiens) [18] = biological target: T1, Tubulin (Homo sapiens); test: Induction of microtubule disruption in human KB-VIN cells assessed as polymerized fraction at 1 uM measured after 16 hrs by SDS-PAGE analysis (reference value: 23.1 to 25.5%); format: cell-based; method in brief: as §5
Tubulin (Homo sapiens) [19] = biological target: T1, Tubulin (Homo sapiens); test: Induction of microtubule disruption in human KB7D cells assessed as polymerized fraction at 0.01 uM measured after 16 hrs by SDS-PAGE analysis (reference value: 26.4 to 29%); format: cell-based; method in brief: as §5
Tubulin (Homo sapiens) [20] = biological target: T1, Tubulin (Homo sapiens); test: Induction of microtubule disruption in human KB7D cells assessed as polymerized fraction at 0.1 uM measured after 16 hrs by SDS-PAGE analysis (reference value: 26.4 to 29%); format: cell-based; method in brief: as §5
Tubulin (Homo sapiens) [21] = biological target: T1, Tubulin (Homo sapiens); test: Induction of microtubule disruption in human KB7D cells assessed as polymerized fraction at 1 uM measured after 16 hrs by SDS-PAGE analysis (reference value: 26.4 to 29%); format: cell-based; method in brief: as §5

COc1ccc(S(=O)(=O)Nc2ccc(CCc3ccc(C(=O)Nc4ccccc4N)cc3)cc2)cc1
GI50 (KB): > 10000 nM

Nc1ccccc1NC(=O)c1ccc(CCc2ccccc2)cc1
GI50 (KB): > 10000 nM

Nc1ccccc1NC(=O)c1ccc(CCc2ccccc2NS(=O)(=O)c2ccc(Br)cc2)cc1
GI50 (KB): 124 nM

N#Cc1ccc(S(=O)(=O)Nc2ccccc2CCc2ccc(C(=O)Nc3ccccc3N)cc2)cc1
GI50 (KB): 790 nM

Nc1ccccc1NC(=O)c1ccc(CCc2ccccc2NS(=O)(=O)c2ccccc2)cc1
GI50 (KB): 456 nM

CC[C@]1(O)C[C@H]2CN(CCc3c([nH]c4ccccc34)[C@@](C(=O)OC)(c3cc4c(cc3OC)N(C=O)[C@H]3[C@@](O)(C(=O)OC)[C@H](OC(C)=O)[C@]5(CC)C=CCN6CC[C@]43[C@@H]65)C2)C1 [VINCRISTINE]
GI50 (KB): 1.86 nM | GI50 [1]: 219 nM | Activity (KB-VIN [2]): Active | Activity (KB-VIN [3]): Active | Activity (KB-VIN [4]): Active | Activity (KB-VIN [5]): Active | Activity (KB-VIN [6]): Active | Activity (KB-VIN [7]): Active | Activity (KB-VIN [8]): Active | Activity (KB-VIN [9]): Active | Activity (KB-VIN [10]): Active | Activity (KB-VIN [11]): Active | Activity (KB-VIN [12]): Active | Activity (KB-VIN [13]): Active | Activity (Tubulin (Homo sapiens) [14]): Active | Activity (Tubulin (Homo sapiens) [15]): Active | Activity (Tubulin (Homo sapiens) [16]): 25.5% | Activity (Tubulin (Homo sapiens) [17]): 28.8% | Activity (Tubulin (Homo sapiens) [18]): 25.2% | Activity (Tubulin (Homo sapiens) [19]): 30.4% | Activity (Tubulin (Homo sapiens) [20]): 25.8% | Activity (Tubulin (Homo sapiens) [21]): 29.1%
